From ChEMBL document CHEMBL3227978, “Azetidine derivatives of tricyclic antidepressant agents” (J Med Chem, 1979)
Active and inactive are the calls of the source. The calls are words filed in the database; no cut-off is given here.

Legend:
Mus musculus [1] = test: Antidepressant activity in ICEM:CET (SPF Caw) mouse assessed as antagonism of reserpine-induced hypothermia at 25 mg/kg, po administered via gavage 30 mins before reserpine challenge measured 4 hrs after reserpine treatment; assay type: functional, organism-based; design: dose 25 mg/kg
Summary of the method: (§1)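 Male mice, 18-22 g, groups of ten, housed the evening before with a 9-h fast and water until 2 h before testing. Gavage dosing at 25 mg/kg in 0.5% Methocel, 30 min before reserpine 2.5 mg/kg ip in 0.5% acetic acid. Read blind: blepharospasm scored (Rubin scale) at 1 h, rectal thermocouple temperature at 4 h.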

Mus musculus [2] = test: Antidepressant activity in ICEM:CET (SPF Caw) mouse assessed as antagonism of reserpine-induced blepharospasm at 25 mg/kg, po administered via gavage 30 mins before reserpine challenge measured 1 hr after reserpine treatment; assay type: functional, organism-based; design: dose 25 mg/kg; summary of the method: as §1
Mus musculus [3] = test: Antidepressant activity in po dosed ICEM:CET (SPF Caw) mouse assessed as antagonism of reserpine-induced hypothermia administered via gavage 30 mins before reserpine challenge measured 4 hrs after reserpine treatment; assay type: functional
Summary of the method: (§2)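 Groups of ten male mice (18-22 g), fasted 9 h with water until 2 h pre-test. Oral gavage in 0.5% Methocel at doses below the 25 mg/kg screen, 30 min before reserpine 2.5 mg/kg ip. Blepharospasm scored blind at 1 h, rectal temperature at 4 h. ED50 estimated by eye-fit linear plots on semilogarithmic paper.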

Mus musculus [4] = test: Anticonvulsant activity in po dosed ICEM:CET (SPF Caw) mouse assessed as antagonism of pentylenetetrazole-induced flexor-extensor tonic convulsions administered via gavage 30 mins before pentylenetetrazole challenge; assay type: functional
Summary of the method: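 Male mice, 18-22 g, dosed orally by gavage in 0.5% Methocel (0.1 mL/10 g), starting at a 50 mg/kg screening dose, then graded doses. Pentylenetetrazole 130 mg/kg ip given 30 min later. Ten mice per dose and for controls. Dose preventing flexor-extensor tonic convulsions in 50% of animals read from dose-response curves (ED50).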

Mus musculus [5] = test: Orientative acute toxicity in po dosed ICEM:CET (SPF Caw) mouse administered via gavage measured for 60 mins after drug dosing by Irwin's test; assay type: organism-based; settings: in vivo, 1 h
Summary of the method: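 Male ICEM:CET (SPF Caw) mice, 18-22 g. Oral gavage, suspended or dissolved in 0.5% Methocel at 0.1 mL/10 g body weight. Doses of at least 25, 50, 100, 200, 400 and 800 mg/kg, four animals per dose. Animals were observed closely for 60 min after dosing during Irwin's symptomatologic test, and an approximate LD50 was estimated.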

Mus musculus [6] = test: Antidepressant activity in po dosed ICEM:CET (SPF Caw) mouse assessed as antagonism of reserpine-induced blepharospasm administered via gavage 30 mins before reserpine challenge measured 1 hr after reserpine treatment; assay type: functional; summary of the method: as §2

SMILES | Activity (Mus musculus [1]) | Activity (Mus musculus [2]) | ED50 (Mus musculus [3]) [mg/kg] | ED50 (Mus musculus [4]) [mg/kg] | LD50 (Mus musculus [5]) [mg/kg] | ED50 (Mus musculus [6]) [mg/kg]
CC(C)(C)N1CC(N2c3ccccc3C=Cc3ccccc32)C1 | inactive | inactive | – | – | – | –
CC(C)N1CC(CN2c3ccccc3COc3ccccc32)C1 | inactive | inactive | – | – | – | –
CC(C)(C)N1CC(N2c3ccccc3Sc3ccc(Cl)cc32)C1 | inactive | inactive | – | – | – | –
CC(C)N1CC(N2c3ccccc3COc3ccccc32)C1 | inactive | inactive | – | – | – | –
c1ccc2c(c1)COc1ccccc1N2CC1CNC1 | inactive | inactive | – | – | – | –
CC(C)N1CC(N2c3ccccc3CCc3ccccc32)C1 | inactive | inactive | – | – | – | –
CC(C)(C)N1CC(N2c3ccccc3Sc3ccccc32)C1 | inactive | inactive | – | – | – | –
CNC1CN(C2c3ccccc3COc3ccccc32)C1.O=C(O)/C=C/C(=O)O (single isomer, unassigned; (-)) | – | – | 14.1 | >50 | 100 | 1.3
CC(C)(C)N1CC(N2c3ccccc3CCc3ccccc32)C1 | inactive | inactive | – | – | – | –
CC(C)N1CC(CN2c3ccccc3CCc3ccccc32)C1 | inactive | inactive | – | – | – | –
CC(C)(C)N1CC(N2c3ccccc3Sc3ccc(C(F)(F)F)cc32)C1 | inactive | inactive | – | – | – | –
c1ccc2c(c1)CCc1ccccc1N2C1CNC1 | inactive | inactive | – | – | – | –
